Reference: ChEMBL document CHEMBL5303300, “EUbOPEN Chemogenomics Library - Multiplex” (2023)
“And” between values parts separate entries of the source, which are not always exact repeats. Equal entries are not always repeated.

Test system: HEK-293T
Test: Multiplex assay against HEK293T
Format: toxicity, cell-based
Conditions: human, number of replicates 2
Outline: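 Cells were classed with CellPathfinder machine-learning gating, first as Hoechst high-intensity objects or normal cells, then (normal cells) as healthy, pyknosed or fragmented nuclei, and finally (pyknosed cells) as mitotic or apoptotic. Staining of live cells at seeding used Hoechst33342, BioTracker Green Microtubule Cytoskeleton Dye, MitoTracker Red and Annexin V Alexa Fluor 680, with imaging on a CQ1 microscope at 37°C and 5% CO2 after compound addition. Tubulin, mitochondrial-mass and membrane-permeability phenotypes are per cents of healthy-nucleus cells.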

[1] = 12 h, 1 µM, compound concentration 1 uM
[2] = 12 h, 10 µM, compound concentration 10 uM
[3] = 24 h, 1 µM, compound concentration 1 uM
[4] = 24 h, 10 µM, compound concentration 10 uM
[5] = 48 h, 1 µM, compound concentration 1 uM
[6] = 48 h, 10 µM, compound concentration 10 uM

CCN1CCN(Cc2ccc(C(=O)Nc3ccc(C)c(Oc4ccc5c(c4)CC(=O)N5)c3)cc2C(F)(F)F)CC1.Cl.Cl
Population Apoptotic (%) [1]: 43% and 61% | Population Fragmented Nuclei (%) [1]: 3% and 7% | Population Healthy Nuclei (%) [1]: 83% and 79% | Population Hoechst High Intensity Objects (%) [1]: 6% and 8% | Population Membrane Permeable-Phenotype (%) [1]: 2% | Population Mitochondria Different-Phenotype (%) [1]: 24% and 20% | Population Mitotic Cells (%) [1]: 56% and 38% | Population Normal (%) [1]: 93% and 91% | Population Pyknosed Nuclei (%) [1]: 12% and 13% | Population Tubulin-Different-Phenotype (%) [1]: 64% and 61% | Total Cell Count [1]: 609 and 592 | Population Apoptotic (%) [2]: 68% and 69% | Population Fragmented Nuclei (%) [2]: 6% and 5% | Population Healthy Nuclei (%) [2]: 80% and 81% | Population Hoechst High Intensity Objects (%) [2]: 12% and 10% | Population Membrane Permeable-Phenotype (%) [2]: 6% and 2% | Population Mitochondria Different-Phenotype (%) [2]: 30% and 42% | Population Mitotic Cells (%) [2]: 31% and 30% | Population Normal (%) [2]: 87% and 89% | Population Pyknosed Nuclei (%) [2]: 13% and 12% | Population Tubulin-Different-Phenotype (%) [2]: 96% and 95% | Total Cell Count [2]: 598 and 606 | Population Apoptotic (%) [3]: 40% and 52% | Population Fragmented Nuclei (%) [3]: 4% and 3% | Population Healthy Nuclei (%) [3]: 88% and 89% | Population Hoechst High Intensity Objects (%) [3]: 7% and 8% | Population Membrane Permeable-Phenotype (%) [3]: 2% | Population Mitochondria Different-Phenotype (%) [3]: 9% | Population Mitotic Cells (%) [3]: 59% and 47% | Population Normal (%) [3]: 92% and 91% | Population Pyknosed Nuclei (%) [3]: 7% and 6% | Population Tubulin-Different-Phenotype (%) [3]: 45% and 47% | Total Cell Count [3]: 907 and 801 | Population Apoptotic (%) [4]: 58% and 78% | Population Fragmented Nuclei (%) [4]: 7% and 5% | Population Healthy Nuclei (%) [4]: 78% and 81% | Population Hoechst High Intensity Objects (%) [4]: 15% | Population Membrane Permeable-Phenotype (%) [4]: 4% and 2% | Population Mitochondria Different-Phenotype (%) [4]: 40% and 44% | Population Mitotic Cells (%) [4]: 41% and 21% | Population Normal (%) [4]: 84% | Population Pyknosed Nuclei (%) [4]: 14% and 12% | Population Tubulin-Different-Phenotype (%) [4]: 97% and 95% | Total Cell Count [4]: 517 and 556 | Population Apoptotic (%) [5]: 12% and 23% | Population Fragmented Nuclei (%) [5]: 10% and 6% | Population Healthy Nuclei (%) [5]: 85% and 87% | Population Hoechst High Intensity Objects (%) [5]: 9% and 8% | Population Membrane Permeable-Phenotype (%) [5]: 5% and 3% | Population Mitochondria Different-Phenotype (%) [5]: 0% and 1% | Population Mitotic Cells (%) [5]: 87% and 76% | Population Normal (%) [5]: 90% and 91% | Population Pyknosed Nuclei (%) [5]: 4% and 5% | Population Tubulin-Different-Phenotype (%) [5]: 22% and 28% | Total Cell Count [5]: 2293 and 1602 | Population Apoptotic (%) [6]: 75% | Population Fragmented Nuclei (%) [6]: 10% and 14% | Population Healthy Nuclei (%) [6]: 76% and 73% | Population Hoechst High Intensity Objects (%) [6]: 14% and 17% | Population Membrane Permeable-Phenotype (%) [6]: 13% and 5% | Population Mitochondria Different-Phenotype (%) [6]: 12% and 13% | Population Mitotic Cells (%) [6]: 25% | Population Normal (%) [6]: 85% and 82% | Population Pyknosed Nuclei (%) [6]: 12% | Population Tubulin-Different-Phenotype (%) [6]: 94% and 93% | Total Cell Count [6]: 709 and 749

CS(=O)(=O)c1ccc(C(=O)Nc2cc(F)cc(COc3ccc(Br)cc3CN3CC[C@H](O)C3)c2)c(Cl)c1.O=CO
Population Apoptotic (%) [1]: 63% | Population Healthy Nuclei (%) [1]: 81% and 82% | Population Mitotic Cells (%) [1]: 45% and 36% | Population Pyknosed Nuclei (%) [1]: 16% and 13% | Total Cell Count [1]: 543 and 646 | Population Apoptotic (%) [2]: 68% and 69% | Population Healthy Nuclei (%) [2]: 83% and 84% | Population Mitotic Cells (%) [2]: 31% and 30% | Population Pyknosed Nuclei (%) [2]: 13% | Total Cell Count [2]: 462 and 578 | Population Apoptotic (%) [3]: 60% and 50% | Population Healthy Nuclei (%) [3]: 82% | Population Mitotic Cells (%) [3]: 39% and 49% | Total Cell Count [3]: 757 and 913 | Population Apoptotic (%) [4]: 70% | Population Healthy Nuclei (%) [4]: 79% and 83% | Population Mitotic Cells (%) [4]: 29% | Population Pyknosed Nuclei (%) [4]: 17% | Total Cell Count [4]: 505 and 555 | Population Apoptotic (%) [5]: 34% and 23% | Population Healthy Nuclei (%) [5]: 85% | Population Mitotic Cells (%) [5]: 65% and 76% | Population Pyknosed Nuclei (%) [5]: 3% and 4% | Total Cell Count [5]: 1715 and 1868 | Population Apoptotic (%) [6]: 54% and 57% | Population Healthy Nuclei (%) [6]: 85% and 80% | Population Mitotic Cells (%) [6]: 46% and 42% | Population Pyknosed Nuclei (%) [6]: 8% and 10% | Total Cell Count [6]: 633 and 761

CCCNc1ccc2ncc(-c3ccncc3)n2n1
Population Apoptotic (%) [1]: 56% and 50% | Population Fragmented Nuclei (%) [1]: 3% and 4% | Population Healthy Nuclei (%) [1]: 81% and 85% | Population Hoechst High Intensity Objects (%) [1]: 7% and 8% | Population Membrane Permeable-Phenotype (%) [1]: 2% | Population Mitochondria Different-Phenotype (%) [1]: 26% and 15% | Population Mitotic Cells (%) [1]: 43% and 49% | Population Normal (%) [1]: 92% and 91% | Population Pyknosed Nuclei (%) [1]: 14% and 9% | Population Tubulin-Different-Phenotype (%) [1]: 64% and 54% | Total Cell Count [1]: 500 and 609 | Population Apoptotic (%) [2]: 55% and 50% | Population Fragmented Nuclei (%) [2]: 4% and 5% | Population Healthy Nuclei (%) [2]: 89% and 87% | Population Hoechst High Intensity Objects (%) [2]: 6% and 5% | Population Membrane Permeable-Phenotype (%) [2]: 2% and 1% | Population Mitochondria Different-Phenotype (%) [2]: 32% and 26% | Population Mitotic Cells (%) [2]: 44% and 50% | Population Normal (%) [2]: 93% and 94% | Population Pyknosed Nuclei (%) [2]: 6% and 7% | Population Tubulin-Different-Phenotype (%) [2]: 62% and 61% | Total Cell Count [2]: 481 and 583 | Population Apoptotic (%) [3]: 60% and 48% | Population Fragmented Nuclei (%) [3]: 5% and 7% | Population Healthy Nuclei (%) [3]: 88% and 86% | Population Hoechst High Intensity Objects (%) [3]: 11% and 15% | Population Membrane Permeable-Phenotype (%) [3]: 3% and 2% | Population Mitochondria Different-Phenotype (%) [3]: 17% and 6% | Population Mitotic Cells (%) [3]: 39% and 51% | Population Normal (%) [3]: 88% and 84% | Population Pyknosed Nuclei (%) [3]: 6% | Population Tubulin-Different-Phenotype (%) [3]: 47% and 48% | Total Cell Count [3]: 684 and 692 | Population Apoptotic (%) [4]: 66% and 48% | Population Fragmented Nuclei (%) [4]: 2% and 4% | Population Healthy Nuclei (%) [4]: 87% | Population Hoechst High Intensity Objects (%) [4]: 8% and 9% | Population Membrane Permeable-Phenotype (%) [4]: 1% | Population Mitochondria Different-Phenotype (%) [4]: 41% and 35% | Population Mitotic Cells (%) [4]: 33% and 51% | Population Normal (%) [4]: 91% and 90% | Population Pyknosed Nuclei (%) [4]: 9% and 8% | Population Tubulin-Different-Phenotype (%) [4]: 64% and 66% | Total Cell Count [4]: 490 and 643 | Population Apoptotic (%) [5]: 52% and 37% | Population Fragmented Nuclei (%) [5]: 14% | Population Healthy Nuclei (%) [5]: 80% and 81% | Population Hoechst High Intensity Objects (%) [5]: 16% and 21% | Population Membrane Permeable-Phenotype (%) [5]: 3% and 1% | Population Mitochondria Different-Phenotype (%) [5]: 5% and 6% | Population Mitotic Cells (%) [5]: 47% and 62% | Population Normal (%) [5]: 83% and 78% | Population Pyknosed Nuclei (%) [5]: 4% | Population Tubulin-Different-Phenotype (%) [5]: 33% and 47% | Total Cell Count [5]: 935 and 824 | Population Apoptotic (%) [6]: 55% and 68% | Population Fragmented Nuclei (%) [6]: 4% and 3% | Population Healthy Nuclei (%) [6]: 82% and 86% | Population Hoechst High Intensity Objects (%) [6]: 15% and 8% | Population Membrane Permeable-Phenotype (%) [6]: 2% and 1% | Population Mitochondria Different-Phenotype (%) [6]: 49% and 55% | Population Mitotic Cells (%) [6]: 44% and 31% | Population Normal (%) [6]: 84% and 91% | Population Pyknosed Nuclei (%) [6]: 13% and 9% | Population Tubulin-Different-Phenotype (%) [6]: 70% and 66% | Total Cell Count [6]: 503 and 413

C[C@H](N)Cn1ccc2cc(F)c(Cl)cc21.O=C(O)/C=C/C(=O)O
Population Apoptotic (%) [1]: 38% and 46% | Population Fragmented Nuclei (%) [1]: 3% and 2% | Population Healthy Nuclei (%) [1]: 82% and 85% | Population Hoechst High Intensity Objects (%) [1]: 8% | Population Membrane Permeable-Phenotype (%) [1]: 1% | Population Mitochondria Different-Phenotype (%) [1]: 17% and 15% | Population Mitotic Cells (%) [1]: 61% and 53% | Population Normal (%) [1]: 91% | Population Pyknosed Nuclei (%) [1]: 14% and 11% | Population Tubulin-Different-Phenotype (%) [1]: 59% and 53% | Total Cell Count [1]: 737 and 645 | Population Apoptotic (%) [2]: 58% and 55% | Population Fragmented Nuclei (%) [2]: 4% and 5% | Population Healthy Nuclei (%) [2]: 83% and 79% | Population Hoechst High Intensity Objects (%) [2]: 8% and 9% | Population Membrane Permeable-Phenotype (%) [2]: 5% and 1% | Population Mitochondria Different-Phenotype (%) [2]: 28% and 20% | Population Mitotic Cells (%) [2]: 41% and 44% | Population Normal (%) [2]: 91% and 90% | Population Pyknosed Nuclei (%) [2]: 12% and 14% | Population Tubulin-Different-Phenotype (%) [2]: 81% and 72% | Total Cell Count [2]: 443 and 563 | Population Apoptotic (%) [3]: 52% and 57% | Population Fragmented Nuclei (%) [3]: 10% and 6% | Population Healthy Nuclei (%) [3]: 77% and 82% | Population Hoechst High Intensity Objects (%) [3]: 7% | Population Membrane Permeable-Phenotype (%) [3]: 1% and 2% | Population Mitochondria Different-Phenotype (%) [3]: 6% and 4% | Population Mitotic Cells (%) [3]: 47% and 42% | Population Normal (%) [3]: 92% | Population Pyknosed Nuclei (%) [3]: 12% and 10% | Population Tubulin-Different-Phenotype (%) [3]: 32% and 28% | Total Cell Count [3]: 1141 and 1024 | Population Apoptotic (%) [4]: 63% and 59% | Population Fragmented Nuclei (%) [4]: 8% and 7% | Population Healthy Nuclei (%) [4]: 83% and 84% | Population Hoechst High Intensity Objects (%) [4]: 9% and 11% | Population Membrane Permeable-Phenotype (%) [4]: 2% and 3% | Population Mitochondria Different-Phenotype (%) [4]: 16% and 8% | Population Mitotic Cells (%) [4]: 36% and 40% | Population Normal (%) [4]: 90% and 88% | Population Pyknosed Nuclei (%) [4]: 7% and 8% | Population Tubulin-Different-Phenotype (%) [4]: 72% and 40% | Total Cell Count [4]: 634 and 884 | Population Apoptotic (%) [5]: 18% and 17% | Population Fragmented Nuclei (%) [5]: 17% and 11% | Population Healthy Nuclei (%) [5]: 80% and 85% | Population Hoechst High Intensity Objects (%) [5]: 9% | Population Membrane Permeable-Phenotype (%) [5]: 5% and 3% | Population Mitochondria Different-Phenotype (%) [5]: 0% | Population Mitotic Cells (%) [5]: 81% and 82% | Population Normal (%) [5]: 90% | Population Pyknosed Nuclei (%) [5]: 2% | Population Tubulin-Different-Phenotype (%) [5]: 14% and 11% | Total Cell Count [5]: 2886 and 2112 | Population Apoptotic (%) [6]: 40% and 17% | Population Fragmented Nuclei (%) [6]: 15% and 12% | Population Healthy Nuclei (%) [6]: 80% and 84% | Population Hoechst High Intensity Objects (%) [6]: 11% and 7% | Population Membrane Permeable-Phenotype (%) [6]: 8% and 4% | Population Mitochondria Different-Phenotype (%) [6]: 1% | Population Mitotic Cells (%) [6]: 59% and 82% | Population Normal (%) [6]: 88% and 92% | Population Pyknosed Nuclei (%) [6]: 3% | Population Tubulin-Different-Phenotype (%) [6]: 36% and 20% | Total Cell Count [6]: 1535 and 2025
